Results published in ChEMBL document CHEMBL3860044, “The Rational Design, Synthesis, and Antimicrobial Properties of Thiophene Derivatives That Inhibit Bacterial Histidine Kinases” (J Med Chem, 2016).
In brackets after ≈: the same amount, converted by molar mass. Blank lines part the entries; values can stand above or below the molecule they belong to. Activity calls are given as the source filed them. No cut-off for these calls is given here.

Tests used:
[1] = test system: Escherichia coli; assay: Bactericidal activity against amoxicillin-resistant Escherichia coli isolate G28 harboring beta-lactamase by broth microdilution method; type: functional
Procedure, shortened: (§1)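 Clinical resistant isolates and quality control strains (S. aureus ATCC 29213, E. coli ATCC 25922) are tested by EUCAST broth microdilution with a 10⁶ bacteria/mL inoculum, in triplicate, with or without a fixed adjuvant concentration. For MBC, the MIC dilution and at least two more concentrated dilutions are plated and CFU/mL counted.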

[2] = test system: Escherichia coli; assay: Antibacterial activity against Escherichia coli ATCC 25922 by broth microdilution method; type: functional
Procedure, shortened: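 Broth microdilution per EUCAST, quality-control strain alongside resistant clinical isolates; inoculum 10⁶ bacteria per mL; run in triplicate with or without adjuvant at fixed 25 µg/mL combined with β-lactams or ofloxacin. MIC read as lowest concentration with no growth; MBC from plating the MIC dilution and at least two higher dilutions, counting CFU/mL.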

[3] = test system: Staphylococcus aureus; assay: Bactericidal activity against Staphylococcus aureus ATCC 29213 by broth microdilution method; type: functional; procedure, shortened: as §1
[4] = test system: Staphylococcus aureus; assay: Antibacterial activity against Staphylococcus aureus ATCC 29213 by broth microdilution method; type: functional; procedure, shortened: as §1
[5] = test system: Escherichia coli; details: 200 uM

Structure (SMILES): CO/N=C(\C(=O)N[C@@H]1C(=O)N2C(C(=O)O)=C(COC(C)=O)CS[C@H]12)c1csc(N)n1 [CEFOTAXIME]
MBC [1]: 1 µg/mL (≈ 2.2 µM) | MIC [2]: 0.125 µg/mL (≈ 0.274 µM)

Structure (SMILES): CC1(C)S[C@@H]2[C@H](NC(=O)Cc3ccccc3)C(=O)N2[C@H]1C(=O)O [PENICILLIN G]
MBC [3]: 0.5 µg/mL (≈ 1.5 µM) | MIC [4]: 0.5 µg/mL (≈ 1.5 µM)

inhibition [5]: Active
Structure (SMILES): O=C(O)c1cn(C2CC2)c2cc(N3CCNCC3)c(F)cc2c1=O
